According to ChEMBL document CHEMBL3351938, “C5-Alkyl-2-methylurea-Substituted Pyridines as a New Class of Glucokinase Activators” (ACS Med Chem Lett, 2014):
≈ marks a conversion by molar mass, not a printed value.

What was measured:
Hexokinase-4 [1] = target: T1, Hexokinase-4 (Homo sapiens, UniProt P35557); experiment: Activation of human recombinant Glucokinase measured over 5 mins by G6-PD coupled assay in presence of 5 mM glucose
T1 sequence (P35557 whole entry): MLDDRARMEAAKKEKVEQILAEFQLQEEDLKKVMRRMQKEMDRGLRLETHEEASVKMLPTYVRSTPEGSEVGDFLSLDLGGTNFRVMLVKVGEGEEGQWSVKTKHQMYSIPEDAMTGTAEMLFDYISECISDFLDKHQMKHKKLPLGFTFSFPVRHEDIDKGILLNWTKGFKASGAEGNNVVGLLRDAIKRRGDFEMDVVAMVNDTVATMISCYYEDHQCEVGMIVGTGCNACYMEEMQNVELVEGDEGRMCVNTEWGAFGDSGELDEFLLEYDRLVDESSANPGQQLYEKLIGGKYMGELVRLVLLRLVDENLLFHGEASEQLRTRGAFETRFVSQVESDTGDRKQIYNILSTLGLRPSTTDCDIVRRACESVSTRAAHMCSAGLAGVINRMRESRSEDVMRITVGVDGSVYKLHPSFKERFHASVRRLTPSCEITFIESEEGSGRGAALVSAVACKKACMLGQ
Method in brief: (§1)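 Recombinant human GK; glucose held at 5 mM for EC₅₀ determination; run in duplicate (n = 2).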

[2] = Drug metabolism in rat liver microsomes assessed as compound turnover at 1 uM after 30 mins; format: ADME; settings: read-out: Drug metabolism
Method in brief: (§2)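 Test compound at 1 μM initial concentration was incubated with 0.25 mg/mL rat or human liver microsomes for 30 min at 37 °C; percent turnover is the percentage of parent metabolized.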

[3] = Drug metabolism in human liver microsomes assessed as compound turnover at 1 uM after 30 mins; format: ADME; settings: read-out: Drug metabolism; method in brief: as §2
[4] = AUC in rat at 10 mg/kg, po; format: ADME, organism-based; design: dose 10 mg/kg, route oral; settings: plasma
Method in brief: (§3)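 Rats: IV dose 1 mg/kg, n = 3; PO dose 10 mg/kg, n = 3.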

Mus musculus [5] = experiment: Antidiabetic activity in C57Bl/6 mouse assessed as reduction in blood glucose AUC at 10 mg/kg, po administered 30 mins prior glucose challenge by oral glucose tolerance test; format: functional; design: scale not given: the % may be the effect or the level left
Method in brief: (§4)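 Oral dose–response OGTT in C57Bl/6 mice at 3, 10 and 30 mg/kg; blood glucose area-under-curve assessed; significance versus vehicle by two-way ANOVA.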

Mus musculus [6] = experiment: Antidiabetic activity in C57Bl/6 mouse assessed as reduction in plasma glucose level at 30 mg/kg, po administered 30 mins prior glucose challenge measured 1.5 to 2 hrs post dose by oral glucose tolerance test; format: functional; method in brief: as §4
[7] = Solubility of the compound in PBS buffer at 7.4; format: physicochemical; settings: pH 7.4
[8] = Volume of distribution at steady state in rat at 1 mg/kg, iv; format: ADME, organism-based; design: dose 1 mg/kg, route intravenous; settings: in vivo, read-out: Vdss; method in brief: as §3
[9] = Clearance in rat at 1 mg/kg, iv; format: ADME, organism-based; design: dose 1 mg/kg, route intravenous; settings: in vivo; method in brief: as §3
[10] = Oral bioavailability in mouse at 10 mg/kg; format: ADME, organism-based; settings: in vivo
Method in brief: (§5)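 Mice: IV dose 1 mg/kg, n = 3; PO dose 10 mg/kg, n = 3.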

[11] = Drug metabolism in human primary hepatocytes; format: ADME, cell-based, Hepatocyte; settings: read-out: Drug metabolism
[12] = Clearance in mouse at 1 mg/kg, iv; format: ADME, organism-based; design: dose 1 mg/kg, route intravenous; settings: in vivo; method in brief: as §5
[13] = Volume of distribution at steady state in mouse at 1 mg/kg, iv; format: ADME, organism-based; design: dose 1 mg/kg, route intravenous; settings: in vivo, read-out: Vdss; method in brief: as §5
[14] = Half life in rat at 1 mg/kg, iv; format: ADME, organism-based; design: dose 1 mg/kg, route intravenous; settings: in vivo; method in brief: as §3
[15] = Oral bioavailability in rat at 10 mg/kg; format: ADME, organism-based; settings: in vivo; method in brief: as §3
[16] = AUC in mouse at 10 mg/kg, po; format: ADME, organism-based; design: dose 10 mg/kg, route oral; settings: plasma; method in brief: as §5
Mus musculus [17] = experiment: Antidiabetic activity in C57Bl/6 mouse assessed as reduction in blood glucose AUC at 3 mg/kg, po administered 30 mins prior glucose challenge by oral glucose tolerance test; format: functional; design: scale not given: the % may be the effect or the level left; method in brief: as §4
[18] = Half life in mouse at 1 mg/kg, iv; format: ADME, organism-based; design: dose 1 mg/kg, route intravenous; settings: in vivo; method in brief: as §5
[19] = Volume of distribution at steady state in dog at 0.5 mg/kg, iv; settings: in vivo, read-out: Vdss
Canis familiaris [20] = experiment: Oral bioavailability in dog at 2 mg/kg; settings: in vivo
[21] = Oral bioavailability in rat at 2 mg/kg; format: ADME, organism-based; settings: in vivo
Canis familiaris [22] = experiment: Clearance in dog at 0.5 mg/kg, iv; settings: in vivo
[23] = Permeability across pig LLC-PK cells; format: ADME, cell-based, Sus scrofa; settings: LLC-PK1, read-out: permeability
[24] = Plasma protein binding in mouse; format: ADME; settings: read-out: PPB (converted)
Hexokinase-4 [25] = target: T1, Hexokinase-4; experiment: Activation of human recombinant Glucokinase measured over 5 mins by G6-PD coupled assay in presence of 5 mM glucose and 4% HSA; method in brief: as §1
[26] = Clearance in rat at 0.5 mg/kg, iv; format: ADME, organism-based; design: dose 0.5 mg/kg, route intravenous; settings: in vivo
[27] = AUC in mouse at 5 mg/kg, po; format: ADME, organism-based; design: dose 5 mg/kg, route oral; settings: plasma
[28] = Plasma protein binding in human; format: ADME, cell-free; settings: read-out: PPB (converted)
[29] = Volume of distribution at steady state in rat at 0.5 mg/kg, iv; format: ADME, organism-based; design: dose 0.5 mg/kg, route intravenous; settings: in vivo, read-out: Vdss
[30] = AUC in rat at 2 mg/kg, po; format: ADME, organism-based; design: dose 2 mg/kg, route oral; settings: plasma
[31] = Oral bioavailability in mouse at 5 mg/kg; format: ADME, organism-based; settings: in vivo
Mus musculus [32] = experiment: Antidiabetic activity in fasted ob/ob mouse assessed as reduction in blood glucose AUC at 10 mg/kg, po administered 30 mins prior glucose challenge by oral glucose tolerance test relative to control; format: functional; design: scale not given: the % may be the effect or the level left
Method in brief: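 OGTT in fasted ob/ob mice with oral doses of 0.3, 1, 3 and 10 mg/kg; blood glucose AUC compared to vehicle by two-way ANOVA.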

Mus musculus [33] = experiment: Hypoglycemic activity in fed C57Bl/6 mouse assessed as change in blood glucose level at 10 to 30 mg/kg, po followed by food withdrawal for 4 hrs measured 30 to 240 mins post dose by normoglycemic glucose lowering test; format: ADME, organism-based; design: route oral; settings: in vivo
Method in brief: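 Fed male C57Bl/6 mice dosed orally with vehicle or compound (10 or 30 mg/kg) without glucose challenge, then food removed for 4 h; blood glucose sampled at various time points; two-way ANOVA versus vehicle.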

[34] = Half life in rat at 0.5 mg/kg, iv; format: ADME, organism-based; design: dose 0.5 mg/kg, route intravenous; settings: in vivo
[35] = Half life in dog at 0.5 mg/kg, iv; settings: in vivo
[36] = Plasma protein binding in rat; format: ADME, cell-free; settings: read-out: PPB
Canis familiaris [37] = experiment: AUC in dog at 2 mg/kg, po; settings: in vivo

Row | Compound | EC50 (Hexokinase-4 [1]) | metabolised at 0.5 h, 1 µM [2] | metabolised at 0.5 h, 1 µM [3] | other results
1 | CCn1nc(COC)cc1Oc1cc(CC2CCOCC2)cnc1NC(=O)NC | 820 nM |  |  | 
2 | CCc1ncccc1Oc1cc(CC(C)C)cnc1NC(=O)NC | 120 nM | 95% | 56% | 
3 | CCOCCc1cnc(NC(=O)NC)c(Oc2cccnc2CC)c1 | 590 nM | 76% | 21% | 
4 | CCc1ncccc1Oc1cc(CCCOC)cnc1NC(=O)NC | 440 nM |  |  | 
5 | CCc1ncccc1Oc1cc(CCCCOC)cnc1NC(=O)NC | 110 nM | 41% | 23% | 
6 | CCc1ncccc1Oc1cc(CCO)cnc1NC(=O)NC | 1590 nM | 10% | 10% | 
7 | CCc1ncccc1Oc1cc(CCCCO)cnc1NC(=O)NC | 350 nM | 33% | 20% | 
8 | CCc1ncccc1Oc1cc(CCCC(C)(C)O)cnc1NC(=O)NC | 110 nM | 17% | 31% | 
9 | CCc1ncccc1Oc1cc(CC2CCCCC2)cnc1NC(=O)NC | 14 nM | 95% | 99% | 
10 | CCc1ncccc1Oc1cc(CC2CCOCC2)cnc1NC(=O)NC | 290 nM |  |  | 
11 | CCn1nccc1Oc1cc(CCCCOC)cnc1NC(=O)NC | 460 nM | 31% | 10% | 
12 | CCn1nccc1Oc1cc(CCCC(C)(C)O)cnc1NC(=O)NC | 370 nM | 10% | 10% | 
13 | CCn1nccc1Oc1cc(CC2CCOCC2)cnc1NC(=O)NC | 350 nM | 25% | 10% | AUC [4]: 3.51 µM·h; Activity (Mus musculus [5]): 32%; Activity (Mus musculus [6]): 77 mg/dL; solubility [7]: 718 µg/mL (≈ 2000 µM); Vd [8]: 0.8 L/kg; clearance [9]: 25 mL/min/kg; bioavailability [10]: 81%; metabolised [11]: 15%; clearance [12]: 28.3 mL/min/kg; Vd [13]: 1.5 L/kg; half-life [14]: 0.41 h; bioavailability [15]: 19%; AUC [16]: 13.3 µM·h; Activity (Mus musculus [17]): 15%; half-life [18]: 0.72 h
14 | CCn1nccc1Oc1cc(C(O)C2CCOCC2)cnc1NC(=O)NC (centres undefined) | 16800 nM |  |  | 
15 | CCn1nccc1Oc1cc(CN2CCOCC2)cnc1NC(=O)NC | 7980 nM |  |  | 
16 | CCn1nccc1Oc1cc(C[C@H]2CCO[C@H](COC)C2)cnc1NC(=O)NC | 490 nM |  |  | 
17 | CCn1nccc1Oc1cc(C[C@@H]2CCO[C@@H](COC)C2)cnc1NC(=O)NC | 350 nM |  |  | 
18 | CNC(=O)Nc1ncc(CC2CCOCC2)cc1Oc1ccnn1C(C)C | 2760 nM |  |  | 
19 | CCn1nccc1Oc1cc(C[C@H]2CC[C@H](O)CC2)cnc1NC(=O)NC | 68 nM |  |  | 
20 | CCn1nccc1Oc1cc(C[C@H]2CC[C@@H](O)CC2)cnc1NC(=O)NC | 120 nM |  |  | 
21 | CCn1nccc1Oc1cc(C[C@H]2CC[C@](C)(O)CC2)cnc1NC(=O)NC | 110 nM |  |  | 
22 | CCn1nccc1Oc1cc(C[C@H]2CC[C@@](C)(O)CC2)cnc1NC(=O)NC | 97 nM |  |  | 
23 | CCn1nccc1Oc1cc(C[C@H]2C[C@@H](O)C2)cnc1NC(=O)NC | 530 nM |  |  | 
24 | CCn1nccc1Oc1cc(C[C@H]2C[C@H](O)C2)cnc1NC(=O)NC | 500 nM |  |  | 
25 | CCn1nccc1Oc1cc(C[C@H]2C[C@@](C)(O)C2)cnc1NC(=O)NC | 710 nM |  |  | 
26 | CCn1nccc1Oc1cc(C[C@H]2C[C@](C)(O)C2)cnc1NC(=O)NC |  |  |  | Vd [19]: 2.2 L/kg; F (Canis familiaris [20]): 72%; bioavailability [21]: 9%; CL (Canis familiaris [22]): 10.7 mL/min/kg; Papp [23]: 32.4 ×10⁻⁶ cm/s; fraction unbound [24]: 0.44; EC50 (Hexokinase-4 [25]): 280 nM; clearance [26]: 26.7 mL/min/kg; AUC [27]: 6.84 µM·h; fraction unbound [28]: 0.44; Vd [29]: 0.8 L/kg; AUC [30]: 0.39 µM·h; bioavailability [31]: 44%; Activity (Mus musculus [32]): 43%; Activity (Mus musculus [33]): Non-toxic; half-life [34]: 2 h; half-life [35]: 5.5 h; fraction unbound [36]: 0.5; AUC (Canis familiaris [37]): 6.4 µM·h
